Experiments:
HEK293T cells = experiment: LC3 lipidation / GFP-LC3B puncta, WT or ATG13_KO cells; assay type: cell-based, human; settings: for LC3 lipidation / puncta (in words): HEK293T WT or ATG13_KO, MK6-83 25 μM, C8 2 μM, AZD8055 1 μM
Outline: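 HEK293T cells in DMEM with 10% FBS and 1% penicillin/streptomycin at 37°C, 5% CO2, treated over a time course. Lysates denatured in Laemmli buffer at 100°C for 5 min. Immunoblot: primary antibodies in 5% BSA/TBS-0.2% Tween 20 overnight at 4°C; HRP secondaries at 1:20,000 for 1 h at room temperature. GFP-LC3B followed by time-lapse imaging.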

TFEB = TFEB activation / nuclear localization; assay type: cell-based
Outline: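 FNIP1/2_DKO HeLa expressing WT or LIR FNIP1 were stimulated with two TRPML1-activating agents (2 μM and 1 μM). TFEB was immunostained with primary antibody overnight at 4°C, then Alexa secondary (1:1000) with DAPI for 1 h at RT. TFEB nuclear localization was scored by high-content imaging, ≥1500 cells per condition. Values are means ± SD; unpaired t test.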

FNIP1/2_DKO HeLa cells = experiment: GPNMB protein level; assay type: cell-based; settings: prolonged treatment; WT or LIR FNIP1 in FNIP1/2_DKO HeLa
Outline: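 GPNMB, a TFEB/TFE3 target, was read by Western blot in FNIP1/2_DKO HeLa re-expressing WT or LIR-variant FNIP1 after prolonged stimulation to activate TRPML1. Cells were grown at 37°C in 5% CO2. Lysates were denatured in Laemmli buffer (100°C, 5 min). Primary antibody (1:1000 unless noted) was in 5% BSA/TBS-0.2% Tween 20, overnight at 4°C. HRP secondary was 1:20,000, 1 h at RT.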

[1] = system: primary bone marrow–derived macrophages (BMDMs); experiment: LC3 puncta in primary BMDMs, ATG16L1 WT or K490A; assay type: cell-based, mouse; settings: 1 hour
FLCN-FNIP1 complex = experiment: Co-immunoprecipitation of GABARAP with FLCN-FNIP1; assay type: binding, human; settings: HEK293T cells, transfected 20 hours
[2] = system: FLCN-FNIP1 complex in HeLa cells; experiment: FLCN-FNIP recruitment to membrane fractions, Western blot; assay type: cell-based; settings: monensin 1uM, C8 2uM, 30 min; WT or TRPML1_KO HeLa
Outline: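 HeLa cells (WT or TRPML1_KO) grown in DMEM with 10% FBS and 1% penicillin/streptomycin at 37°C, 5% CO2. 1.5 × 10^6 cells plated the day before treatment. Membrane fractions prepared with a commercial kit and denatured in Laemmli buffer at 100°C for 5 min. Immunoblot: primary antibodies in 5% BSA/TBS-0.2% Tween 20 at 4°C overnight; HRP secondaries at 1:20,000 for 1 h at room temperature.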

In the case of `COc1ccc(-c2ccc3c(N4CCOC[C@@H]4C)nc(N4CCOC[C@@H]4C)nc3n2)cc1CO` [AZD8055], the “LC3 lipidation, sensitivity to BafA1 or PIK-III (in words)” value (HEK293T cells; BafA1 100 nM, PIK-III 5 μM) is reported as “sensitive to the VPS34 inhibitor PIK-III and potentiated with the vacuolater ATPase (V-ATPase) inhibitor bafilomycin A1 (BafA1)”, the “LC3 lipidation / puncta (in words)” value (HEK293T cells) is reported as “able to regulate LC3 lipidation in WT but not ATG13_KO cells” and the “TFEB activation versus ATG16L1 allele status (in words)” value (TFEB; ATG16L1_KO HeLa reexpressing ATG16L1 variants) is reported as “activated TFEB irrespective of ATG16L1 allele status”. For the same compound, the “TFEB activation / nuclear accumulation (in words)” value (TFEB; HeLa) was “robust TFEB activation” and the “GPNMB protein levels (in words)” value (FNIP1/2_DKO HeLa cells) was “largely suppressed”.
In the case of `CO/C1=C\C(C)=C\[C@@H](C)[C@@H](O)[C@@H](C)C/C(C)=C/C=C/[C@H](OC)[C@@H]([C@@H](C)[C@@H](O)[C@H](C)[C@@]2(O)C[C@@H](O)[C@H](C)[C@@H](C(C)C)O2)OC1=O` [BafA1, bafilomycin A1], the “TFEB activation, effect of BafA1 cotreatment (in words)” value (TFEB; BafA1 100 nM, acute, HeLa) is reported as “sufficient to block TFEB activation by TRPML1 agonists; however, it did not affect TFEB activation upon mTOR inhibition”.
For `CC1=CC(C)(C)N(C(=O)CN2C(=O)c3ccccc3C2=O)c2ccccc21` [ML-SA1], the “LC3 lipidation / puncta (in words)” value (HEK293T cells) was “rapid conversion of LC3 from its cytoplasmic “I” form to the lipidated, punctate “II” form in both wild-type (WT) and autophagy-deficient cells (ATG13_KO)” and the “LC3 puncta in BMDMs (in words)” value [1] was “unable to induce LC3 puncta in ATG16L1^K490A-expressing cells”.
For “GABARAP: full-length human GABARAP (1 to 117), ATG8 family protein”, the “interaction with FLCN-FNIP1 complex (in words)” value (FLCN-FNIP1 complex) was “interacts with GABARAP through LIR-dependent binding”.
For `CC[C@@]1([C@@H]2O[C@@H]([C@H]3O[C@@](O)(CO)[C@H](C)C[C@@H]3C)C[C@@H]2C)CC[C@H]([C@]2(C)CC[C@]3(C[C@H](O)[C@@H](C)[C@@H]([C@@H](C)[C@@H](OC)[C@H](C)C(=O)O)O3)O2)O1` [monensin], the “FLCN-FNIP membrane recruitment (in words)” value [2] was “could induce FLCN-FNIP1 complex sequestration independently of TRPML1” and the “TFEB activation, FNIP1-LIR dependence (in words)” value (TFEB; FNIP1-WT or FNIP1-LIR in FNIP1/2_DKO HeLa, monensin 1uM, 4 hr) was “regulated TFEB activation in an FNIP1-LIR domain–dependent manner”.
For `Cc1ccc(S(=O)(=O)Nc2ccccc2N2CCCCC2)s1` [MK6-83], the “LC3 lipidation / puncta (in words)” value (HEK293T cells) was “rapid conversion of LC3 from its cytoplasmic “I” form to the lipidated, punctate “II” form in both wild-type (WT) and autophagy-deficient cells (ATG13_KO)”.
